In ChEMBL document CHEMBL4020714, “Design, synthesis, and evaluation of curcumin derivatives as Nrf2 activators and cytoprotectors against oxidative death” (Eur J Med Chem, 2017):
Activity calls are given as the source filed them. The calls are words filed in the database; no cut-off is given here.

How the values were obtained:
Type in all cases: cell-based
[1] = target: T1, Nuclear factor erythroid 2-related factor 2 (Homo sapiens) (UniProt Q16236); experiment: Activation of Nrf2 in human HepG2 cells assessed as increase in cytosolic Nrf2 expression level after 3 hrs by Western blot analysis
T1 sequence (whole entry): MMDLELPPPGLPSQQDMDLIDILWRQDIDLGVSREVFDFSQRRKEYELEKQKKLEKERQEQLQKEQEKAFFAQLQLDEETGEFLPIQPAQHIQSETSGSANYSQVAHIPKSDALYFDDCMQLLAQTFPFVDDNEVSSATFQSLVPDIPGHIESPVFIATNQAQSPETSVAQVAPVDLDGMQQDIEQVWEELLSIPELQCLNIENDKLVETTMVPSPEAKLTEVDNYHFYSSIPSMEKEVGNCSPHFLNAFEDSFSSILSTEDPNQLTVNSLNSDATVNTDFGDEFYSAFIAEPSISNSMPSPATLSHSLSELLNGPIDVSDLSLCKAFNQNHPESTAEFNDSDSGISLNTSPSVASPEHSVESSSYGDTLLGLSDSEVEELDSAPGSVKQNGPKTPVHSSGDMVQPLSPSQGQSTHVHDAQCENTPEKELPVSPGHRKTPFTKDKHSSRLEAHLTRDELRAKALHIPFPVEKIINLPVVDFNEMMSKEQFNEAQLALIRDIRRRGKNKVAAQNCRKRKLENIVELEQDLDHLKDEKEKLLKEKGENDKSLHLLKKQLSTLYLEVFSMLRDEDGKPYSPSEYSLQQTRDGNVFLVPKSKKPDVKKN
Method in brief: (§1)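 HepG2 cells (2×10^6/well) treated at the indicated concentrations and times. Whole-cell lysates, or nuclear and cytoplasmic fractions, are prepared and quantified by BCA. Samples are run at 40 μg/lane on 12% SDS-PAGE, transferred to nitrocellulose, probed with specific antibodies and HRP secondary (1/5000), and detected by ECL. Where used, LY294002 (15 μM), SP600125 (25 μM) or DTT (400 μM) is added 1 h before compound.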

[2] = target: T1, Nuclear factor erythroid 2-related factor 2 (Homo sapiens); experiment: Activation of Nrf2 in human HepG2 cells assessed as increase in GCLC expression level after 24 hrs by Western blot analysis; method in brief: as §1
[3] = target: T1, Nuclear factor erythroid 2-related factor 2 (Homo sapiens); experiment: Activation of Nrf2 in human HepG2 cells assessed as increase in GCLM expression level after 3 hrs by Western blot analysis; method in brief: as §1
[4] = target: T1, Nuclear factor erythroid 2-related factor 2 (Homo sapiens); experiment: Activation of Nrf2 in human HepG2 cells assessed as increase in GCLM expression level at 5 uM in presence of 15 uM PI3K/Akt inhibitor LY294002 for 1 hr prior to compound treatment by Western blot analysis; method in brief: as §1
[5] = target: Kelch-like ECH-associated protein 1 (Homo sapiens) (UniProt Q14145); experiment: Induction of keap1-dependent Nrf2 stabilization in human HepG2 cells assessed as upregulation of total Nrf2 level at 5 uM pretreated for 3 hrs followed by coincubation with 5 ug/ml cycloheximide for 24 hrs by Western blot analysis
Kelch-like ECH-associated protein 1 (Homo sapiens), sequence (Q14145 whole entry): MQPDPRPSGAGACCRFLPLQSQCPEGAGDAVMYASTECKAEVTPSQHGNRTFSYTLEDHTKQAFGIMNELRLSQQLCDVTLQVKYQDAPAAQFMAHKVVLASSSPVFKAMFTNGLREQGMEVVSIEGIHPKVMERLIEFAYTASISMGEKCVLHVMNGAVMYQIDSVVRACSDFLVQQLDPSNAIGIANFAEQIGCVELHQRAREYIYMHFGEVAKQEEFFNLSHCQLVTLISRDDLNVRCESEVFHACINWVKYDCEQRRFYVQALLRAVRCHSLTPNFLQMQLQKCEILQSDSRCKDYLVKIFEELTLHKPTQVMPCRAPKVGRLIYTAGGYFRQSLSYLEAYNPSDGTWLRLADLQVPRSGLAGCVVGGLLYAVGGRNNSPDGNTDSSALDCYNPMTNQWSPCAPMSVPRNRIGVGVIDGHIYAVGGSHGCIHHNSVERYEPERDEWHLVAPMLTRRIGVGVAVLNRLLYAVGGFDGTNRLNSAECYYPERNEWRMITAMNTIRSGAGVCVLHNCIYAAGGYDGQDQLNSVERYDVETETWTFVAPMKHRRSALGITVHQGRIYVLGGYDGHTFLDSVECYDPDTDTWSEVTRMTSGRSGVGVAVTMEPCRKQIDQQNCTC
Method in brief: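 HepG2 cells pretreated with or without 5 μM compound for 3 h, then given 5 μg/mL cycloheximide for the indicated periods (up to 24 h). Total lysates are immunoblotted for Nrf2. Half-life is obtained by fitting a single-phase decay model.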

In the case of `CC(C)(C(=O)/C=C/c1ccc(O)c(O)c1)C(=O)/C=C/c1ccc(O)c(O)c1`, the Activity [1] is reported as “Dose-dependent effect”, the Activity [2] is reported as “Dose-dependent effect” and the Activity [3] is reported as “Active”. The Activity [4] was “inactive” and the Activity [5] was “Active”.
